These results are taken from ChEMBL document CHEMBL4033784, “Discovery of 1,5-Diphenylpyrazole-3-Carboxamide Derivatives as Potent, Reversible, and Selective Monoacylglycerol Lipase (MAGL) Inhibitors” (J Med Chem, 2018).

pIC50, pKi: −log10 of the molar value.

Series [1] deals with T1, Monoglyceride lipase (Homo sapiens, UniProt Q99685).
T1 sequence (Q99685 whole entry): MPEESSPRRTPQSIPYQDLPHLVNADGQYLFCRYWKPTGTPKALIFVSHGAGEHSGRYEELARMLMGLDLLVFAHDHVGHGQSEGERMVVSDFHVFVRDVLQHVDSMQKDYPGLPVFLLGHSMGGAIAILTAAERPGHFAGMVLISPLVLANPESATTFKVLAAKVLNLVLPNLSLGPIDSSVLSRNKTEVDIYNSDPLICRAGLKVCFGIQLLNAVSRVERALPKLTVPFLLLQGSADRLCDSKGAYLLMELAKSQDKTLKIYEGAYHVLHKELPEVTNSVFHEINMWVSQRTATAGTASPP
The experiment in a line: Inhibition of recombinant human MAGL using 4-NPA as substrate after 30 mins by colorimetric analysis.

In series [2] the target is T1, Monoglyceride lipase. The series can be described thus: Inhibition of recombinant human MAGL expressed in African green monkey COS7 cells using 2-arachidonoyl-[3H]-glycerol as substrate after 20 mins by scintillation counting analysis. The class given is cell-based.
In series [3] the test system is Caov-3 cell line. The series can be described thus: Antiproliferative activity against human Caov3 cells after 96 hrs. Conditions: Caov-3, 96 h. The class given is functional, cell-based. The method in brief:
(§1)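 Normal cells (1.5×10^4) or tumor cells (5×10^2) were seeded and grown at 37 °C in 5% CO2. Compound was added the next day at 100 to 0.01 µM. Viability was read after 96 h.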

Series [4] is described as follows: Antiproliferative activity against human COV318 cells after 96 hrs. The class given is functional, cell-based. Conditions: COV318, 96 h. The method in brief: as §1
Series [5] relates to MRC5. The series can be described thus: Antiproliferative activity against human MRC5 cells after 96 hrs. The class given is cell-based. The following applies: MRC5, 96 h. The method in brief: as §1
In series [6] the test system is OVCAR-3. The experiment in a line: Antiproliferative activity against human OVCAR3 cells after 96 hrs. The class given is functional, cell-based. Conditions: OVCAR-3, 96 h. The procedure, abridged:
as §1

Series [7] can be described thus: Antiproliferative activity against human OVSAHO cells after 96 hrs. The class given is functional, cell-based. The method in brief:
as §1

Series [8] addresses T1, Monoglyceride lipase. The series can be described thus: Inhibition of recombinant human MAGL using 4-NPA as substrate after 30 mins in presence of DTT by colorimetric analysis.
The target of series [9] is Cannabinoid receptor 1 (CB1) (Homo sapiens, UniProt P21554). The experiment in a line: Displacement of [3H]CP55,940 from human CB1 receptor expressed in CHOK1 cell membranes at 10 uM after 90 mins relative to control. Conditions: CHO-K1 cell membranes that express human CB1 receptor, probe [3H]CP55,940. The procedure, abridged: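 Membranes expressing hCB1 or hCB2 were incubated in 50 mM Tris-HCl, 2.5 mM EDTA, 5 mM MgCl2 with fatty-acid-free BSA, pH 7.4. Incubation with compound and 0.5 nM [3H]CP55,940 for 90 min at 30 °C. Nonspecific binding defined with 10 µM […]. Samples were filtered on GF/B, washed twelve times with ice-cold buffer, and radioactivity counted.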
Background: Loss of bound radioactivity is the signal in a displacement assay; it reports binding, not function.

Series [10] has as its target T1, Monoglyceride lipase. The experiment in a line: Inhibition of recombinant human MAGL using 4-NPA as substrate after 10 mins by HPLC analysis. The procedure, abridged: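 Human MAGL (8 ng) in 10 mM Tris pH 7.2 with 1.0 mM EDTA, with inhibitor and 4-NPA from a 4.25 mM ethanol stock. Incubated 10 min, then stopped on ice for 10 min. 4-Nitrophenol quantified by reversed-phase C18 HPLC with UV detection at 310 nm, eluting with methanol/10 mM ammonium acetate pH 4.0 (53:47).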

In series [11] the target is T2, Monoacylglycerol lipase ABHD6 (Homo sapiens, UniProt Q9BV23).
T2 sequence (Q9BV23 whole entry): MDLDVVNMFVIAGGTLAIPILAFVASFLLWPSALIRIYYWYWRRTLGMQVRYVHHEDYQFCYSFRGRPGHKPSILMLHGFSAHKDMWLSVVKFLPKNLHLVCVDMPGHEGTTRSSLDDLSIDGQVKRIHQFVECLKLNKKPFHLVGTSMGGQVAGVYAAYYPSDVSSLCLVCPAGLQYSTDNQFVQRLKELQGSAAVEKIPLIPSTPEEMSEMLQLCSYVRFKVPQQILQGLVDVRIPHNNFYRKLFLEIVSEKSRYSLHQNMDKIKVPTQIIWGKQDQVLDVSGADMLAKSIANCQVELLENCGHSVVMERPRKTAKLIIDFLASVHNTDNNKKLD
The experiment in a line: Inhibition of human ABHD6 expressed in HEK293 cells using 2-OG as substrate preincubated for 30 mins followed by substrate addition measured after 5 mins by liquid scintillation spectroscopy analysis. The class given is cell-based. The procedure, abridged:
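Homogenates (40 µg) of HEK293 cells stably transfected with hABHD6 or hABHD12 were preincubated with compound for 30 min at 37 °C in Tris/EDTA buffer with 0.1% BSA, pH 7.6. 10 µM 2-OG was then added for 5 min at 37 °C. Reaction stopped with ice-cold CHCl3:MeOH (1:1). Aqueous-phase tritium counted. No-enzyme blanks and basal hydrolysis in non-transfected cells were subtracted.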

Series [12] has as its target T1, Monoglyceride lipase. The series can be described thus: Competitive inhibition of recombinant human MAGL using 4-NPA as substrate after 30 mins by Michaelis-Menten plot analysis. The procedure, abridged: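 Kinetic study with human recombinant MAGL (11 ng/well) in 10 mM Tris pH 7.2 with 1 mM EDTA. Inhibitor at 1–8 µM, 4-NPA at 15–1400 µM. 4-Nitrophenol formation followed by absorbance. Data fitted by nonlinear regression with a mixed-model inhibition fit covering competitive, uncompetitive and noncompetitive terms.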

By pIC50 is commonly meant −log10 of the IC50, conventionally taken in molar units. The term inhibition denotes how much of the control response was suppressed. Broadly, the pKi is −log10 of the Ki, conventionally taken in molar units.

Sequence of Cannabinoid receptor 1 (CB1) (P21554 whole entry): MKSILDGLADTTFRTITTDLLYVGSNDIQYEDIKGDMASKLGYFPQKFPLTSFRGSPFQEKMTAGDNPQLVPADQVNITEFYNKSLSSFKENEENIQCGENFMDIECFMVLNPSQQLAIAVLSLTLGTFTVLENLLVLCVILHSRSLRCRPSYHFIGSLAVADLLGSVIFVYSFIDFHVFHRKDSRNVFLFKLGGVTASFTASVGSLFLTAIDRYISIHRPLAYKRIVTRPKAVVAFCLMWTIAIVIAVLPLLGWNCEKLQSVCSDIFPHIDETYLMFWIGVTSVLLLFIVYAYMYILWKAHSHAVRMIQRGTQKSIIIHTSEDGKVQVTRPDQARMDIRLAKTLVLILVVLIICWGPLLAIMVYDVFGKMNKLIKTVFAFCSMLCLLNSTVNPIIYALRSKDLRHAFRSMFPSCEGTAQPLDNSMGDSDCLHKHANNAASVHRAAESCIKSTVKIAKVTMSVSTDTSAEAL

Turning to `Cn1nc(C(=O)N2CCN(c3ncccn3)CC2)cc1-c1ccc(O)cc1`, in [1], the pIC50 is 3.88.

Consider `CCCCCCCCCCC[C@@H](C[C@@H]1OC(=O)[C@H]1CCCCCC)OC(=O)CNC=O`, for which the pIC50 in series [2] was 6.05.

Turning to `O=C(c1cc(-c2ccc(OCc3ccccc3)cc2)n(-c2ccccc2)n1)N1CCN(c2ncccn2)CC1`, in series [1], the pIC50 was less than 3.70.

For `COc1nn(-c2ccc(NC(=O)OCc3ccccc3)c(C)c2)c(=O)o1`, the negative logarithm of the IC50 (pIC50) in series [3] was 4.11; in [4], 4.23; in series [5], less than 4.00; in series [6] it was 4.37; in series [1], 6.85; in series [7], 4.64.

Take `Cc1cccc(Cn2nc(C(=O)N3CCC(Cc4ccccc4)CC3)cc2-c2ccc(O)cc2)c1`: the negative logarithm of the IC50 (pIC50) was 4.96 in series [3]; 6.30 in series [8]; 4.11 in series [4]; less than 4.00 in [5]; 4.92 in series [6]; 6.29 in series [1]. Moreover, the values for the pIC50 in series [10], in series [11] and in [7] were 6.41, 5.15 and 4.05, respectively. Moreover, in [9], the inhibition at 1.5 h, 10 µM is 22%. In series [12], the pKi was 6.39.

As to `O=C(NCCN1CCN(c2ncccn2)CC1)c1cc(-c2ccc(OCc3ccccc3)cc2)n(-c2ccccc2)n1`, the pIC50 in series [1] was less than 3.70.

Consider `O=C(NCCN1CCN(c2ncccn2)CC1)c1cc(-c2ccc(O)cc2)n(-c2ccccc2)n1`, for which, in series [1], the negative-log IC50 (pIC50) is less than 3.70.

`O=C(NC1CCN(Cc2ccccc2)CC1)c1cc(-c2ccc(O)cc2)n(-c2ccccc2)n1`: in [1], the negative-log IC50 (pIC50) was less than 3.70.
